In ChEMBL document CHEMBL1134258, “NAC/MEA conjugate: a new potent antioxidant which increases the GSH level in various cell lines” (Bioorg Med Chem Lett, 2001):

How the values were obtained:
[1] = Effect on intracellular GSH content at 250 uM in human macrophage-derived monocytes (MDMs); format: functional
In short: (§1)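 Human MDMs from healthy-donor PBMCs (Ficoll-Hypaque gradient; monocytes split from PBLs by countercurrent centrifugal elutriation; 7 days differentiation). Cultured in DMEM Glutamax with 10% heat-inactivated FCS plus penicillin/streptomycin/neomycin. Treated 24 h, then lysed; GSH measured by Griffith's method and normalised to protein (Bradford). Run in triplicate across five independent experiments (n=15).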

[2] = Percent increase in intracellular GSH level at 100 uM in 24 hr treated human macrophage-derived monocytes (MDMs); format: functional; in short: as §1
[3] = species on record: Homo sapiens; assay: Effective dose required to inhibit 50% of HIV-1 Ba-L-infected MDM''s at 0.01 uM; format: functional
[4] = species on record: Homo sapiens; assay: Effective dose required to inhibit 70% of HIV-1 Ba-L-infected MDM''s at 0.01 uM; format: functional
[5] = species on record: Homo sapiens; assay: Effective dose required to inhibit 70% of HIV-1 Ba-L-infected MDM''s at 0.001 uM; format: functional
[6] = Tested for cytotoxic concentration in human macrophage-derived monocytes (MDMs) after 12 days; format: cell-based
In short: (§2)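 Human MDMs from donor PBMCs (elutriated monocytes, 7 days differentiation) exposed to the compound for 24 h or 12 days. Cytotoxicity read by neutral-red uptake; CC50 taken as the mean of three independent experiments, each in triplicate.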

[7] = Percent increase in intracellular GSH level at 250 uM in 24 hr treated human macrophage-derived monocytes (MDMs); format: functional; in short: as §1
[8] = Tested for cytotoxic concentration in human macrophage-derived monocytes (MDMs) at 24 hr treatment; format: cell-based; in short: as §2
[9] = system: Mus musculus; assay: Tested for intraperitoneal lethal dose in OF1 mice after 30 days; format: functional; conditions: ip, 720 h
In short: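 Mice (OF1) dosed intraperitoneally and followed for 30 days. LD50 derived by Probit analysis, with the dose range set in a preliminary study.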

[10] = species on record: Homo sapiens; assay: Effective dose required to inhibit 50% of HIV-1 Ba-L-infected MDM''s at 0.001 uM; format: functional
[11] = Percent increase in intracellular GSH level at 10 uM in 24 hr treated human macrophage-derived monocytes (MDMs); format: functional; in short: as §1
[12] = Percent increase in intracellular GSH level at 1000 uM in 24 hr treated human macrophage-derived monocytes (MDMs); format: functional; in short: as §1
[13] = species on record: Homo sapiens; assay: Effective dose required to inhibit 90% of HIV-1 Ba-L-infected MDM''s at 0.001 uM; format: functional
[14] = species on record: Homo sapiens; assay: Effective dose required to inhibit 90% of HIV-1 Ba-L-infected MDM''s at 0.01 uM; format: functional

SMILES: CC(=O)N[C@@H](CS)C(=O)O.NCCS
- GSH [1]: 190%

SMILES: CC(=O)N[C@@H](CS)C(=O)NCCSC(C)=O
- GSH [2]: 75%
- ED50 [3]: 50 µM
- ED70 [4]: 90 µM
- ED70 [5]: 15 µM
- CC50 at 288 h [6]: 635 µM
- GSH [7]: 165%
- CC50 at 24 h [8]: > 5000 µM
- LD50 [9]: 700 mg/kg
- ED50 [10]: 3 µM
- GSH [11]: 0%
- GSH [1]: 480%
- GSH [12]: 140%
- ED90 [13]: 75 µM
- ED90 [14]: 190 µM

SMILES: CC(=O)N[C@@H](CS)C(=O)O [ACETYLCYSTEINE]
- GSH [1]: 200%

SMILES: NCCS [CYSTEAMINE]
- GSH [1]: 200%
